NR2E3 ag-1 = agonists of human nuclear receptor NR2E3; Q9Y5X4; inhibition of corepressor binding, % at 4.78 µM; GST-NR2E3/biotin-RetCOR TR-FRET, 1536-well; 320,000 compounds, 0.12% hits;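 active = percent inhibition above the cutoff of mean plus 3 SD of all tested compounds, set per screening campaign, cut at about 20% in these data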;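 also: 0% = DMSO wells and 100% = biotin wells as full block of FRET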
Target sequence (Q9Y5X4 whole entry, looked up): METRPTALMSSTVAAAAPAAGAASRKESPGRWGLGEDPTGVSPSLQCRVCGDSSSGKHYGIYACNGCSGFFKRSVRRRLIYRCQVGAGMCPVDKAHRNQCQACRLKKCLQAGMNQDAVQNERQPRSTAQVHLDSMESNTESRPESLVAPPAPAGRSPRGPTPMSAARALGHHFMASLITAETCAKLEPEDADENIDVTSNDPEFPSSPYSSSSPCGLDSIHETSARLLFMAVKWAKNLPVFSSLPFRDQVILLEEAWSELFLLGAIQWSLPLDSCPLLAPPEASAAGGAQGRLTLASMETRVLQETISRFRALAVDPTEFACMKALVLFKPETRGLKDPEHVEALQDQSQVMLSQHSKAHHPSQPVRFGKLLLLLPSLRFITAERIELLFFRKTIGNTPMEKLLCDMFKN
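Assay system: NR2E3–RetCOR corepressor complex. Quantity: 1.35 nM GST-NR2E3. Buffer or medium: pH 7.5 Tris-based buffer. Reagent: biotinylated RetCOR corepressor at 7 nM final. Schedule: 5 h at 4 °C. Detection: TR-FRET, emission read at 617 and 671 nm. Replicates: one well per compound, singlicate testing.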
DAX1 inh-1 = DAX1 (NR0B1) inhibition, primary screen | HEK293T StAR-luciferase reporter, SF-1/DAX-1 repression relief | inhibition, % at 6.8 µM | 370,000 compounds, 1.1% hits | AID 652010;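 active = inhibition above the mean over all tested compounds plus 3 SD, cut at about 3.6% in these data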;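 also: 0% = DAX-1 cells with DMSO and 100% = cells lacking DAX-1 with DMSO; higher inhibition means more luminescence from relief of DAX-1 repression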
SMARCA2 act = SMARCA2 function activation, primary screen; MG213 cells, MMTV-luciferase reporter, dexamethasone, overnight; activation, % at 9.1 µM; 370,000 compounds, 1% hits; in the data active = activation above about 7.8%;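 also: 0% = vehicle wells and 100% = reference activator wells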
NR2E3 ag-2 = agonists of human NR2E3 nuclear receptor; AID 602229; inhibition of corepressor binding, % at 3.98 µM; CHO-S Gal4-NCOR/VP16-NR2E3 two-hybrid, luciferase; 360,000 compounds, 0.35% hits;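 active = inhibition above the mean of all tested compounds plus 3 SD, cut at about 70% in these data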;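 also: 0% = DMSO with NR2E3 transfected cells and 100% = cells lacking NR2E3 construct; higher means lower luciferase signal from less NR2E3 corepressor binding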
JMJD2C inh = inhibitors of human GASC-1 (JMJD2C) demethylase; inhibition, % at 2.35 µM; Q9H3R0; 330,000 compounds, 0.069% hits; GST-JMJD2C(1-420) H3K9me3 demethylation, DELFIA europium;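 active = more than half of a compound's replicate wells show inhibition beyond 50%, single wells judged on their own value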;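 also: signal counts dimethyl H3K9 product captured on neutravidin plate; 0% = median of DMSO wells and 100% = 0.3 times that DMSO median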
DAX1 inh-2 = inhibits human nuclear receptor DAX1 | HEK293 Gal4-DAX1 luciferase reporter, luminescence | inhibition, % at 6.75 µM | P51843 | 340,000 compounds, 0.99% hits;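 active = inhibition above the mean over all tested compounds plus 3 SD, cut at about 4.2% in these data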;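 also: 0% = DAX1-transfected cells with DMSO and 100% = empty-vector control cells with DMSO; inhibition shows as a rise in luminescence from relieved DAX1 repression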
Target sequence (P51843 207-470 limits assumed): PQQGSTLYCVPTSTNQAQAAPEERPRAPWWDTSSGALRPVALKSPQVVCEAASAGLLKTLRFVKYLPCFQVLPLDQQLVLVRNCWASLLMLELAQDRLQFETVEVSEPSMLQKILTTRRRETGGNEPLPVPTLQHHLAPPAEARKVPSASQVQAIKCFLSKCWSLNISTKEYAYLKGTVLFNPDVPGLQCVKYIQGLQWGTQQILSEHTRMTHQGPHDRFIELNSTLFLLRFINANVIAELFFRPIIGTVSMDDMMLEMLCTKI
NR2E3 ag conf = NR2E3 agonism confirmed in two-hybrid assay | inhibition, % at 3.98 µM | shares compounds with NR2E3 ag-2 | CHO-S mammalian two-hybrid NR2E3-NCOR, luciferase luminescence | 2,300 compounds, 51% hits;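 active = average inhibition above a cutoff equal to the mean inhibition of all tested compounds plus one SD, cut at about 70% in these data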;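 also: 0% = DMSO in NR2E3 cells and 100% = DMSO in cells lacking NR2E3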
VP16 counter = GAL4-VP16 reporter inhibition in NR2E3 agonist counterscreen. shares compounds with NR2E3 ag-2. CHO-S GAL4-VP16 luciferase reporter, luminescence. inhibition, % at 3.98 µM. 2,300 compounds, 29% hits;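 active = mean inhibition above a cutoff equal to the average over all tested compounds plus one standard deviation, cut at about 70% in these data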;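 also: luciferase from a UAS reporter driven by GAL4-VP16 transactivation; 0% = DMSO with VP16-transfected cells and 100% = DMSO with cells lacking VP16; higher means less reporter light so more repression of VP16 activity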
Numbers without * were called inactive. Shown are actives, neighbours in structure and some others; about 3.2% of the full set was active somewhere.

What do the screens show for `CC(=O)N(/N=C1\Sc2ccccc2C1=O)c1ccc(C)cc1C`?
NR2E3 ag-1: -1; DAX1 inh-1: -4; SMARCA2 act: -5; NR2E3 ag-2: 67; JMJD2C inh: -7; DAX1 inh-2: 1; NR2E3 ag conf: 62; VP16 counter: 22

How did O=Cc1nccc2ccccc12 do in these assays?
DAX1 inh-1: 2; SMARCA2 act: -3; NR2E3 ag-2: -2; DAX1 inh-2: 0

How did COc1ccc(CCNC(=O)CC(Cc2ccccc2)C(=O)O)cc1OC (stereo not given) do in these assays?
NR2E3 ag-1: -1; DAX1 inh-1: 2; SMARCA2 act: -2; NR2E3 ag-2: -9; JMJD2C inh: -5; DAX1 inh-2: 1

What do the screens show for `O=C(C1CC1)N1CCc2cc(S(=O)(=O)NCCC3=CCCCC3)ccc21`?
NR2E3 ag-1: -1; DAX1 inh-1: -1; SMARCA2 act: -2; NR2E3 ag-2: 59; JMJD2C inh: -4; DAX1 inh-2: 2; NR2E3 ag conf: 57; VP16 counter: 47

Results for CCOC(=O)CC[C@@]1(C(=O)OCC)C[C@@H](CC(=O)NCc2cccc3ccccc23)C(=O)N2CCCC=C21 ?
DAX1 inh-1: -2; SMARCA2 act: -2

What do the screens show for `O=C1C(Nc2ccc(O)cc2)=C/C(=N/S(=O)(=O)c2cccs2)c2ccccc21`?
DAX1 inh-1: -5; SMARCA2 act: -13; NR2E3 ag-2: 103*; JMJD2C inh: -6; DAX1 inh-2: -8; NR2E3 ag conf: 100*; VP16 counter: 99*

Results for CCOC(=O)N1CCN(CC(O)COc2ccc(-c3ccccc3)cc2)CC1 (stereo not given) ?
NR2E3 ag-1: 6; DAX1 inh-1: -1; SMARCA2 act: -1; NR2E3 ag-2: -11; JMJD2C inh: 8; DAX1 inh-2: 1

What do the screens show for `COc1cc(C(=O)NC2CCCCN(C(C)C)C2=O)cc(OC)c1OC` (stereo not given)?
DAX1 inh-1: 0; SMARCA2 act: 0

What do the screens show for `CCC(C)N1C(=O)S/C(=C/c2ccc(N3CCOCC3)cc2C)C1=O` (stereo not given)?
NR2E3 ag-1: 2; DAX1 inh-1: -1; SMARCA2 act: 1; NR2E3 ag-2: -41; JMJD2C inh: 11; DAX1 inh-2: 2

Results for N=C1SC(c2ccccc2)C(=O)N1c1ncc(Cc2ccccc2)s1 (stereo not given) ?
NR2E3 ag-1: 0; DAX1 inh-1: 1; SMARCA2 act: 0; NR2E3 ag-2: 71*; JMJD2C inh: 0; DAX1 inh-2: 1; NR2E3 ag conf: -64; VP16 counter: -15

How did Clc1ccc2c(NCc3ccccc3)ccnc2c1 do in these assays?
NR2E3 ag-1: 3; DAX1 inh-1: -1; SMARCA2 act: -4; NR2E3 ag-2: 69; JMJD2C inh: 11; DAX1 inh-2: 0; NR2E3 ag conf: 44; VP16 counter: 61

What do the screens show for `COc1ccc(C)cc1N(CC(=O)N1CCCC1)S(C)(=O)=O`?
NR2E3 ag-1: 3; DAX1 inh-1: -1; SMARCA2 act: -1; NR2E3 ag-2: 24; JMJD2C inh: 1; DAX1 inh-2: 1

What do the screens show for `CCOC(=O)Cc1nnc2c(Nc3ccccc3F)nc3nonc3n12`?
NR2E3 ag-1: 1; DAX1 inh-1: -1; SMARCA2 act: -2; NR2E3 ag-2: 71*; JMJD2C inh: 1; DAX1 inh-2: -2; NR2E3 ag conf: 74*; VP16 counter: 44

How did CNS(=O)(=O)c1ccc(NC(=O)c2csc(C)c2)cc1 do in these assays?
NR2E3 ag-1: 0; DAX1 inh-1: -1; SMARCA2 act: -2; NR2E3 ag-2: -18; JMJD2C inh: 2; DAX1 inh-2: 1

How did CC(CN1CCCCC1)C(=O)NN (stereo not given) do in these assays?
NR2E3 ag-1: 3; DAX1 inh-1: 0; SMARCA2 act: -1; NR2E3 ag-2: 4; JMJD2C inh: 3; DAX1 inh-2: 0

Results for Cc1cccc(NC(=S)N/N=C(\c2ccccc2)C(C)C)c1 ?
NR2E3 ag-1: 4; DAX1 inh-1: 0; SMARCA2 act: 0; NR2E3 ag-2: 65; JMJD2C inh: -1; DAX1 inh-2: 0; NR2E3 ag conf: 20; VP16 counter: -50

Results for Cc1nnc(NC(=O)c2cccc(S(=O)(=O)N3CC(c4ccccc4)CC3=O)c2)s1 (stereo not given) ?
NR2E3 ag-1: 3; DAX1 inh-1: -1; SMARCA2 act: -3; NR2E3 ag-2: -10; JMJD2C inh: 0; DAX1 inh-2: -1

How did CSCCC(NS(=O)(=O)c1ccc2c(c1)oc(=O)n2C)C(=O)NC1CCN(Cc2ccccc2)CC1 (stereo not given) do in these assays?
NR2E3 ag-1: 0; DAX1 inh-1: 1; SMARCA2 act: -5; NR2E3 ag-2: -24; JMJD2C inh: 0; DAX1 inh-2: -1

How did CC1(C(=O)Nc2cccc(C#N)c2)CCN1C(=O)Cc1ccc(-c2ccccc2)cc1 (stereo not given) do in these assays?
DAX1 inh-1: -5; SMARCA2 act: -6; NR2E3 ag-2: 91*; NR2E3 ag conf: 98*; VP16 counter: 90*

What do the screens show for `c1ccc(N=NN2CCOCC2)cc1`?
DAX1 inh-1: 0; SMARCA2 act: 2; NR2E3 ag-2: -34; DAX1 inh-2: 1

What do the screens show for `Cc1ccc(C)c(S(=O)(=O)Nc2ccccc2C(=O)Nc2cc(C)on2)c1`?
NR2E3 ag-1: 0; DAX1 inh-1: 0; SMARCA2 act: -4; NR2E3 ag-2: 49; JMJD2C inh: 4; DAX1 inh-2: 0; NR2E3 ag conf: 65; VP16 counter: 37

Results for CCOc1ccc(S(=O)(=O)Nc2ccc3c(c2)n(C)c(=O)n3C)cc1 ?
NR2E3 ag-1: 3; DAX1 inh-1: -1; SMARCA2 act: -6; NR2E3 ag-2: 74*; JMJD2C inh: 7; DAX1 inh-2: 0; NR2E3 ag conf: 62; VP16 counter: 59

What do the screens show for `O=C(Cc1ccc(-c2ccccc2)cc1)NNC(=S)NCc1ccco1`?
NR2E3 ag-1: 1; DAX1 inh-1: -1; SMARCA2 act: -3; NR2E3 ag-2: 54; JMJD2C inh: -1; DAX1 inh-2: 0; NR2E3 ag conf: 89*; VP16 counter: 59

What do the screens show for `COc1cc(C=NNC(=O)CN2CCN(Cc3ccc(C)cc3)CC2)cc(OC)c1O`?
DAX1 inh-1: 0; SMARCA2 act: -4

What do the screens show for `Cc1ccc(/C=C/C(=O)c2c(C)cc(C)[nH]c2=O)cc1`?
NR2E3 ag-1: 4; NR2E3 ag-2: 49; JMJD2C inh: -5; DAX1 inh-2: -1; NR2E3 ag conf: 45; VP16 counter: 29

How did O=C(Nc1c(-c2ccc(F)cc2)nc2ncccn12)c1ccc(F)cc1 do in these assays?
DAX1 inh-1: -1; SMARCA2 act: -2
